“And” between values parts separate entries of the source, which are not always exact repeats. Equal entries are not always repeated.
Key:
Type in all cases: toxicity, cell-based
[1] = system: Fibroblast; assay: Multiplex assay against human fibroblast
In short: (§1)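 Live cells were stained at seeding with Hoechst33342, BioTracker Green Microtubule Cytoskeleton Dye, MitoTracker Red and Annexin V Alexa Fluor 680. Following compound addition, they were imaged on a CQ1 microscope at 37°C and 5% CO2 and gated by CellPathfinder machine learning into Hoechst high-intensity objects or normal cells, with normal cells split into healthy, pyknosed or fragmented nuclei and pyknosed cells into mitotic or apoptotic. Tubulin, mitochondrial-mass and membrane-permeability phenotypes are per cents of healthy-nucleus cells.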

[2] = system: HEK-293T; assay: Multiplex assay against HEK293T; settings: human; in short: as §1
[3] = system: U2OS; assay: Multiplex assay against U2OS; settings: human; in short: as §1
[4] = 12 h, 1 µM, compound concentration 1 uM
[5] = 12 h, 10 µM, compound concentration 10 uM
[6] = 24 h, 1 µM, compound concentration 1 uM
[7] = 24 h, 10 µM, compound concentration 10 uM
[8] = 48 h, 1 µM, compound concentration 1 uM
[9] = 48 h, 10 µM, compound concentration 10 uM

N#Cc1c(Oc2cccc(OS(=O)(=O)CCCC(F)(F)F)c2)cccc1C(F)(F)F
Population Apoptotic (%) [1, 4]: 51% and 38% | Population Fragmented Nuclei (%) [1, 4]: 13% and 27% | Population Healthy Nuclei (%) [1, 4]: 63% and 48% | Population Hoechst High Intensity Objects (%) [1, 4]: 2% and 7% | Population Membrane Permeable-Phenotype (%) [1, 4]: 1% and 9% | Population Mitochondria Different-Phenotype (%) [1, 4]: 7% | Population Mitotic Cells (%) [1, 4]: 48% and 61% | Population Normal (%) [1, 4]: 97% and 92% | Population Pyknosed Nuclei (%) [1, 4]: 23% and 24% | Population Tubulin-Different-Phenotype (%) [1, 4]: 38% and 59% | Total Cell Count [1, 4]: 146 and 148 | Population Apoptotic (%) [1, 5]: 31% and 66% | Population Fragmented Nuclei (%) [1, 5]: 14% and 42% | Population Healthy Nuclei (%) [1, 5]: 59% and 22% | Population Hoechst High Intensity Objects (%) [1, 5]: 6% and 7% | Population Mitochondria Different-Phenotype (%) [1, 5]: 7% and 3% | Population Mitotic Cells (%) [1, 5]: 68% and 33% | Population Normal (%) [1, 5]: 93% and 92% | Population Pyknosed Nuclei (%) [1, 5]: 26% and 35% | Population Tubulin-Different-Phenotype (%) [1, 5]: 36% and 75% | Total Cell Count [1, 5]: 180 and 138 | Population Apoptotic (%) [1, 6]: 50% and 54% | Population Fragmented Nuclei (%) [1, 6]: 20% and 33% | Population Healthy Nuclei (%) [1, 6]: 62% and 50% | Population Hoechst High Intensity Objects (%) [1, 6]: 6% and 3% | Population Membrane Permeable-Phenotype (%) [1, 6]: 1% and 5% | Population Mitochondria Different-Phenotype (%) [1, 6]: 4% and 5% | Population Mitotic Cells (%) [1, 6]: 50% and 45% | Population Normal (%) [1, 6]: 93% and 96% | Population Pyknosed Nuclei (%) [1, 6]: 17% and 16% | Population Tubulin-Different-Phenotype (%) [1, 6]: 45% and 57% | Total Cell Count [1, 6]: 148 and 147 | Population Apoptotic (%) [1, 7]: 44% and 61% | Population Healthy Nuclei (%) [1, 7]: 59% and 23% | Population Hoechst High Intensity Objects (%) [1, 7]: 5% and 8% | Population Mitochondria Different-Phenotype (%) [1, 7]: 12% and 22% | Population Mitotic Cells (%) [1, 7]: 55% and 38% | Population Normal (%) [1, 7]: 94% and 91% | Population Pyknosed Nuclei (%) [1, 7]: 27% and 36% | Population Tubulin-Different-Phenotype (%) [1, 7]: 43% and 77% | Total Cell Count [1, 7]: 174 and 127 | Population Apoptotic (%) [1, 8]: 60% and 38% | Population Fragmented Nuclei (%) [1, 8]: 18% and 26% | Population Healthy Nuclei (%) [1, 8]: 66% and 59% | Population Hoechst High Intensity Objects (%) [1, 8]: 7% and 5% | Population Mitochondria Different-Phenotype (%) [1, 8]: 5% and 2% | Population Mitotic Cells (%) [1, 8]: 40% and 61% | Population Normal (%) [1, 8]: 92% and 94% | Population Pyknosed Nuclei (%) [1, 8]: 14% | Population Tubulin-Different-Phenotype (%) [1, 8]: 42% and 56% | Total Cell Count [1, 8]: 145 and 133 | Population Apoptotic (%) [1, 9]: 52% and 59% | Population Fragmented Nuclei (%) [1, 9]: 20% and 43% | Population Healthy Nuclei (%) [1, 9]: 54% and 31% | Population Hoechst High Intensity Objects (%) [1, 9]: 9% and 2% | Population Mitochondria Different-Phenotype (%) [1, 9]: 12% and 15% | Population Mitotic Cells (%) [1, 9]: 47% and 40% | Population Normal (%) [1, 9]: 90% and 97% | Population Pyknosed Nuclei (%) [1, 9]: 24% and 25% | Population Tubulin-Different-Phenotype (%) [1, 9]: 47% and 89% | Total Cell Count [1, 9]: 172 and 150 | Population Apoptotic (%) [2, 4]: 35% and 63% | Population Fragmented Nuclei (%) [2, 4]: 4% and 6% | Population Healthy Nuclei (%) [2, 4]: 86% and 75% | Population Hoechst High Intensity Objects (%) [2, 4]: 5% and 11% | Population Membrane Permeable-Phenotype (%) [2, 4]: 0% | Population Mitochondria Different-Phenotype (%) [2, 4]: 46% and 60% | Population Mitotic Cells (%) [2, 4]: 65% and 36% | Population Normal (%) [2, 4]: 94% and 88% | Population Pyknosed Nuclei (%) [2, 4]: 8% and 17% | Population Tubulin-Different-Phenotype (%) [2, 4]: 38% and 28% | Total Cell Count [2, 4]: 490 and 349 | Population Apoptotic (%) [2, 5]: 42% and 44% | Population Fragmented Nuclei (%) [2, 5]: 8% and 6% | Population Healthy Nuclei (%) [2, 5]: 65% and 64% | Population Membrane Permeable-Phenotype (%) [2, 5]: 0% | Population Mitochondria Different-Phenotype (%) [2, 5]: 74% and 81% | Population Mitotic Cells (%) [2, 5]: 57% and 55% | Population Normal (%) [2, 5]: 89% and 59% | Population Pyknosed Nuclei (%) [2, 5]: 25% and 28% | Population Tubulin-Different-Phenotype (%) [2, 5]: 65% and 58% | Total Cell Count [2, 5]: 290 and 318 | Population Apoptotic (%) [2, 6]: 28% and 60% | Population Fragmented Nuclei (%) [2, 6]: 10% and 8% | Population Healthy Nuclei (%) [2, 6]: 77% and 81% | Population Hoechst High Intensity Objects (%) [2, 6]: 3% and 9% | Population Membrane Permeable-Phenotype (%) [2, 6]: 0% | Population Mitochondria Different-Phenotype (%) [2, 6]: 34% and 48% | Population Mitotic Cells (%) [2, 6]: 71% and 40% | Population Normal (%) [2, 6]: 96% and 90% | Population Pyknosed Nuclei (%) [2, 6]: 12% and 9% | Population Tubulin-Different-Phenotype (%) [2, 6]: 26% and 20% | Total Cell Count [2, 6]: 654 and 412 | Population Apoptotic (%) [2, 7]: 43% and 45% | Population Fragmented Nuclei (%) [2, 7]: 9% and 10% | Population Healthy Nuclei (%) [2, 7]: 77% and 61% | Population Membrane Permeable-Phenotype (%) [2, 7]: 0% | Population Mitochondria Different-Phenotype (%) [2, 7]: 66% and 68% | Population Mitotic Cells (%) [2, 7]: 56% and 54% | Population Normal (%) [2, 7]: 86% and 52% | Population Pyknosed Nuclei (%) [2, 7]: 13% and 27% | Population Tubulin-Different-Phenotype (%) [2, 7]: 56% and 41% | Total Cell Count [2, 7]: 338 and 312 | Population Apoptotic (%) [2, 8]: 20% and 56% | Population Fragmented Nuclei (%) [2, 8]: 13% and 12% | Population Healthy Nuclei (%) [2, 8]: 81% and 82% | Population Hoechst High Intensity Objects (%) [2, 8]: 1% and 5% | Population Membrane Permeable-Phenotype (%) [2, 8]: 1% and 0% | Population Mitochondria Different-Phenotype (%) [2, 8]: 21% and 23% | Population Mitotic Cells (%) [2, 8]: 79% and 43% | Population Normal (%) [2, 8]: 98% and 94% | Population Pyknosed Nuclei (%) [2, 8]: 5% | Population Tubulin-Different-Phenotype (%) [2, 8]: 15% and 13% | Total Cell Count [2, 8]: 986 and 568 | Population Apoptotic (%) [2, 9]: 44% and 58% | Population Fragmented Nuclei (%) [2, 9]: 11% | Population Healthy Nuclei (%) [2, 9]: 78% and 69% | Population Membrane Permeable-Phenotype (%) [2, 9]: 0% | Population Mitochondria Different-Phenotype (%) [2, 9]: 44% and 47% | Population Mitotic Cells (%) [2, 9]: 55% and 41% | Population Normal (%) [2, 9]: 94% and 75% | Population Pyknosed Nuclei (%) [2, 9]: 10% and 18% | Population Tubulin-Different-Phenotype (%) [2, 9]: 29% and 23% | Total Cell Count [2, 9]: 464 and 363 | Population Apoptotic (%) [3, 4]: 77% and 81% | Population Fragmented Nuclei (%) [3, 4]: 27% and 12% | Population Healthy Nuclei (%) [3, 4]: 61% and 76% | Population Hoechst High Intensity Objects (%) [3, 4]: 3% and 0% | Population Membrane Permeable-Phenotype (%) [3, 4]: 4% and 7% | Population Mitochondria Different-Phenotype (%) [3, 4]: 2% and 7% | Population Mitotic Cells (%) [3, 4]: 22% and 18% | Population Normal (%) [3, 4]: 96% and 99% | Population Pyknosed Nuclei (%) [3, 4]: 10% | Population Tubulin-Different-Phenotype (%) [3, 4]: 0% and 8% | Total Cell Count [3, 4]: 220 and 109 | Population Apoptotic (%) [3, 5]: 78% and 90% | Population Fragmented Nuclei (%) [3, 5]: 27% and 14% | Population Healthy Nuclei (%) [3, 5]: 63% and 75% | Population Hoechst High Intensity Objects (%) [3, 5]: 3% and 0% | Population Membrane Permeable-Phenotype (%) [3, 5]: 11% and 21% | Population Mitochondria Different-Phenotype (%) [3, 5]: 8% and 4% | Population Mitotic Cells (%) [3, 5]: 21% and 9% | Population Normal (%) [3, 5]: 96% and 99% | Population Pyknosed Nuclei (%) [3, 5]: 8% and 9% | Population Tubulin-Different-Phenotype (%) [3, 5]: 7% | Total Cell Count [3, 5]: 222 and 112 | Population Apoptotic (%) [3, 6]: 75% and 90% | Population Fragmented Nuclei (%) [3, 6]: 25% and 12% | Population Healthy Nuclei (%) [3, 6]: 61% and 79% | Population Hoechst High Intensity Objects (%) [3, 6]: 2% and 1% | Population Membrane Permeable-Phenotype (%) [3, 6]: 4% and 11% | Population Mitochondria Different-Phenotype (%) [3, 6]: 2% and 3% | Population Mitotic Cells (%) [3, 6]: 24% and 10% | Population Normal (%) [3, 6]: 97% and 98% | Population Pyknosed Nuclei (%) [3, 6]: 12% and 7% | Population Tubulin-Different-Phenotype (%) [3, 6]: 3% and 7% | Total Cell Count [3, 6]: 263 and 130 | Population Apoptotic (%) [3, 7]: 66% | Population Fragmented Nuclei (%) [3, 7]: 26% and 9% | Population Healthy Nuclei (%) [3, 7]: 66% and 83% | Population Hoechst High Intensity Objects (%) [3, 7]: 6% and 3% | Population Membrane Permeable-Phenotype (%) [3, 7]: 10% and 11% | Population Mitochondria Different-Phenotype (%) [3, 7]: 8% and 0% | Population Mitotic Cells (%) [3, 7]: 33% | Population Normal (%) [3, 7]: 93% and 96% | Population Pyknosed Nuclei (%) [3, 7]: 7% | Population Tubulin-Different-Phenotype (%) [3, 7]: 5% and 7% | Total Cell Count [3, 7]: 252 and 130 | Population Apoptotic (%) [3, 8]: 87% and 100% | Population Fragmented Nuclei (%) [3, 8]: 17% and 16% | Population Healthy Nuclei (%) [3, 8]: 70% and 73% | Population Hoechst High Intensity Objects (%) [3, 8]: 3% and 2% | Population Membrane Permeable-Phenotype (%) [3, 8]: 4% and 9% | Population Mitochondria Different-Phenotype (%) [3, 8]: 0% and 4% | Population Mitotic Cells (%) [3, 8]: 12% and 0% | Population Normal (%) [3, 8]: 96% and 97% | Population Pyknosed Nuclei (%) [3, 8]: 11% and 9% | Population Tubulin-Different-Phenotype (%) [3, 8]: 3% and 7% | Total Cell Count [3, 8]: 361 and 195 | Population Apoptotic (%) [3, 9]: 91% and 100% | Population Fragmented Nuclei (%) [3, 9]: 23% and 11% | Population Healthy Nuclei (%) [3, 9]: 64% and 77% | Population Hoechst High Intensity Objects (%) [3, 9]: 4% and 3% | Population Membrane Permeable-Phenotype (%) [3, 9]: 10% and 13% | Population Mitochondria Different-Phenotype (%) [3, 9]: 6% and 4% | Population Mitotic Cells (%) [3, 9]: 8% and 0% | Population Normal (%) [3, 9]: 95% and 96% | Population Pyknosed Nuclei (%) [3, 9]: 11% and 10% | Population Tubulin-Different-Phenotype (%) [3, 9]: 6% and 7% | Total Cell Count [3, 9]: 328 and 184
